Columns and labels:
[1] = biological target: T1, Free fatty acid receptor 1 (Homo sapiens, UniProt O14842); assay: Agonist activity at human FFA1 receptor expressed in CHO cells assessed as induction of Ca2+ flux by fluo-8 dye based FLIPR assay; assay type: functional, cell-based
Summary of the method: (§1)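 CHO cells stably expressing human GPR40 seeded 24 h before assay, loaded 1 h with Fluo-8 calcium dye, read on FLIPR. Agonist response taken as maximum fluorescence change over baseline; concentration-response curves fitted for EC50. Efficacy expressed relative to GW9508 at 5 μM.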

[2] = biological target: T1, Free fatty acid receptor 1; assay: Agonist activity at human FFA1 receptor expressed in CHO cells assessed as induction of Ca2+ flux by fluo-8 dye based FLIPR assay relative to GW9508; assay type: functional, cell-based; summary of the method: as §1
[3] = Apparent permeability from apical to basolateral side in human Caco2 cells at 10 uM by HPLC-MS analysis; assay type: ADME, cell-based; settings: Caco-2
Summary of the method: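 Apical-to-basolateral transport across Caco-2 monolayers, integrity checked by TEER in every well. Compound at 10 μM, acceptor concentrations by HPLC-MS. Papp = (VA/(area × time)) × ([drug]acc/[drug]initial,donor), insert area 0.31 cm², in 10^-6 cm/s. Mean of n = 2.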

[4] = Intrinsic clearance in BALB/c mouse liver microsomes at 2 uM up to 40 mins by HPLC-MS analysis; assay type: ADME
Summary of the method: (§2)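 Pooled liver microsomes from male BALB/c mice at 0.42 mg protein/ml in 100 mM potassium phosphate pH 7.4 with MgCl2, NADPH and a G6P/G6PDH regenerating system. Compound 2 μM (1.6% solvent), 37°C, five time points over 40 min, duplicates. Quenched in acetonitrile, analysed by HPLC-MS/MS. kel from ln(AUC) versus time; T1/2 = 0.693/kel; CLint scaled to incubation volume per mg microsomes.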

[5] = Half life in BALB/c mouse liver microsomes at 2 uM by HPLC-MS analysis; assay type: ADME; summary of the method: as §2
[6] = Protein binding in human plasma at 1 uM after 5 hrs by HPLC-MS/MS analysis; assay type: ADME, cell-free; settings: read-out: PPB (converted)
Summary of the method: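 Equilibrium dialysis (12–14 kDa MWCO) of plasma spiked at 1 μM (1% solvent) against PBS pH 7.4, 5 h at 37°C with shaking, quadruplicates. Chambers matrix-matched, precipitated with acetonitrile and analysed by HPLC-MS/MS. Bound % = (1 − buffer/plasma peak area) × 100; recovery checked against undialyzed spiked plasma.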

[7] = biological target: T2, Free fatty acid receptor 3 (Homo sapiens, UniProt O14843); assay: Agonist activity at human FFA3 receptor expressed in CHO cells assessed as induction of Ca2+ flux by fluo-8 dye based FLIPR assay; assay type: functional, cell-based
T2 sequence (O14843 whole entry): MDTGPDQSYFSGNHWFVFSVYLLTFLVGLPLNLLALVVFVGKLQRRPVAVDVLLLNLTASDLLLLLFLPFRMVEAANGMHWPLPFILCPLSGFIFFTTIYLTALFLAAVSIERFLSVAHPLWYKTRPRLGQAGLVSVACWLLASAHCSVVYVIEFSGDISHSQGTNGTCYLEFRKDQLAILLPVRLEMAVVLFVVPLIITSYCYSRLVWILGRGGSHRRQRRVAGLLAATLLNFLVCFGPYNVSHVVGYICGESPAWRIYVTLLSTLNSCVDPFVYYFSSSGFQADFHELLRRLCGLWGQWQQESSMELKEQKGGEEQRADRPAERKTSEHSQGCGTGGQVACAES
Summary of the method: (§3)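 CHO lines stably expressing the respective receptor (GPR43, GPR41 or GPR120) used for specificity screening. Cells loaded 1 h with Fluo-8 calcium dye and read by FLIPR; maximum fluorescence change over baseline taken as agonist response.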

[8] = biological target: T3, Free fatty acid receptor 2 (Homo sapiens, UniProt O15552); assay: Agonist activity at human FFA2 receptor expressed in CHO cells assessed as induction of Ca2+ flux by fluo-8 dye based FLIPR assay; assay type: functional, cell-based; summary of the method: as §3
T3 sequence (O15552 whole entry): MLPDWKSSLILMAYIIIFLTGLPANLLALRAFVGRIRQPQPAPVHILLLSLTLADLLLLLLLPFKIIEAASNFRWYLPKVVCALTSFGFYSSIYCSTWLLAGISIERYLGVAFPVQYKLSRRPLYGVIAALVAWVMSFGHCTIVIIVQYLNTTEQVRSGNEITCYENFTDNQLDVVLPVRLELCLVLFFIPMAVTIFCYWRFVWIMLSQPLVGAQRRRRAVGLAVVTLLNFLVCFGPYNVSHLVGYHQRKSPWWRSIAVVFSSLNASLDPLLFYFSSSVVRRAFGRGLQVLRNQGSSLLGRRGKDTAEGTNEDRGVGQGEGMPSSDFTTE

[9] = Kinetic aqueous solubility of the compound in PBS buffer […] at pH 7.4 after 2 hrs by UV-Visible spectrophotometric analysis; assay type: physicochemical; settings: read-out: Kinetic_solubility
Summary of the method: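 Equilibrated 2 h at 25°C with shaking, then filtered. Filtrates read by UV-Vis scan against 0–400 μM calibration curves in methanol/PBS.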

[10] = biological target: T4, Free fatty acid receptor 4 (Homo sapiens, UniProt Q5NUL3); assay: Agonist activity at human FFA4 receptor expressed in CHO cells assessed as induction of Ca2+ flux by fluo-8 dye based FLIPR assay; assay type: functional, cell-based; summary of the method: as §3
T4 sequence (Q5NUL3 whole entry): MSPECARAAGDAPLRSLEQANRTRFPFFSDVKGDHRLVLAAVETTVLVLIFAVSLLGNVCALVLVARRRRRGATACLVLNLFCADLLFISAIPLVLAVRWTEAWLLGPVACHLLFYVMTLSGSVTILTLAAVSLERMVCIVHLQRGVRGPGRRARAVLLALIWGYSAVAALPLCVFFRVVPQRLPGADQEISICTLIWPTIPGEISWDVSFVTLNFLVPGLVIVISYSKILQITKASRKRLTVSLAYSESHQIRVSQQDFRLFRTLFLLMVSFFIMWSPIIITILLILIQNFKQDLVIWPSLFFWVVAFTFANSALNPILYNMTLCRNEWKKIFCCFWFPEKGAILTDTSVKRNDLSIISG

T1 sequence (O14842 whole entry): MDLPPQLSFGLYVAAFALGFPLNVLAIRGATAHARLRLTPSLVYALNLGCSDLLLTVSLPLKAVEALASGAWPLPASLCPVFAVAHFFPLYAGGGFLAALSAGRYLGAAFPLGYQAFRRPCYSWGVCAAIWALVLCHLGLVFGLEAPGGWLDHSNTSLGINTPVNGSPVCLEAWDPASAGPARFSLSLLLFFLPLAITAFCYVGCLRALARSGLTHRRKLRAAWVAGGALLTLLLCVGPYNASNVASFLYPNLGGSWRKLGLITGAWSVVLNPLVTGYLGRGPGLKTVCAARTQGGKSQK

SMILES	EC50 [1]	Emax [2]	also measured
O=C(O)CCc1ccc(OCc2ccc(CN3CCC4(CC3)CC(Cc3nc(C5CC5)no3)CCO4)cc2)cc1 (centres undefined)	4.54 µM	53%	
O=C(O)CCc1ccc(OCc2ccc(CN3CCC4(CC3)CC(OCc3cccc(F)c3)CCO4)cc2)cc1 (centres undefined)	1.3 µM	98%	
CC(C)NCC(O)COc1cccc2ccccc12 (centres undefined) [PROPRANOLOL]			Papp A→B at 10 µM [3]: 28 ×10⁻⁶ cm/s
CC1CCOC2(CCN(Cc3ccc(COc4ccc(CCC(=O)O)cc4)cc3)CC2)C1 (centres undefined)	> 20 µM		
O=C(O)CCc1ccc(OCc2ccc(CN3CCC4(CC3)CC(Cc3cccc(F)c3)CCO4)cc2)cc1 (centres undefined)	> 20 µM		
O=C(O)CCc1ccc(OCc2ccc(CN3CCC4(CC3)CC(OCc3ccc(C(F)(F)F)cc3)CCO4)cc2)cc1 (centres undefined)	> 20 µM		
O=C(O)CCc1ccc(OCc2ccc(CN3CCC4(CC3)CC(OCC3CC3)CCO4)cc2)cc1 (centres undefined)	> 20 µM		
COC1CCOC2(CCN(Cc3ccc(COc4ccc(CCC(=O)O)cc4)cc3)CC2)C1 (centres undefined)	> 20 µM		

The remaining compounds from weak to strong by EC50 [1], led by results:

EC50 [1]	Emax [2]	SMILES	also measured
1.27 µM	74%	O=C(O)CCc1ccc(OCc2ccc(CN3CCC4(CC3)CC(Cc3ccc(C(F)(F)F)cc3)CCO4)cc2)cc1 (centres undefined)	
1.16 µM	100%	O=C(O)CCc1ccc(OCc2ccc(CN3CCC4(CC3)CC(OCc3ccccc3)CCO4)cc2)cc1 (centres undefined)	
0.077 µM	74%	Cc1ccc(CC2CCOC3(CCN(Cc4ccc(COc5ccc(CCC(=O)O)cc5)cc4)CC3)C2)cc1.Cl (centres undefined)	Papp A→B at 10 µM [3]: 10.4 ×10⁻⁶ cm/s; CLint at 40 min, 2 µM [4]: 173 µL/min/mg; half-life at 2 µM [5]: 9.6 min; fraction unbound at 5 h, 1 µM [6]: 0.002; EC50 [7]: > 10 µM; EC50 [8]: > 10 µM; solubility kinetic at 2 h [9]: 69 µM; EC50 [10]: > 10 µM
